# Bioassay records: PubChem BioAssay, The Scripps Research Institute Molecular Screening Center
# M5 ag – CHRM5 agonism in calcium assay; P08912; CHO-K1 hM5 cells, Fluo-8 calcium fluorescence; 0% DMSO wells, 100% maximal acetylcholine response; 0.19% of 360,000 active; activation, % at 3 µM; AID 624037;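 active = activation above the run's mean over test compounds plus 3 SD, cut at about 23% in these data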;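 note: signal is peak over basal fluorescence ratio across the kinetic read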
# CHRM5 PAM – positive allosteric modulators of human muscarinic M5 receptor. activation, % at 3 µM. P08912. CHO-K1 hM5, Fluo-8 calcium, ACh EC20 PAM; 0% = ACh EC20, 100% = ACh EC100. 0.3% of 360,000 active. AID 624038;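 active = activation above the run cutoff, the mean activation of all test compounds plus 3 SD, cut at about 18% in these data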
#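 Assay system: CHO-K1 hM5 cells / Incubation: Fluo-8 loading 80 min at 37 °C plus 30 min room temperature / Technique: Fluo-8 calcium dye fluorescence, kinetic read / Repeats: single replicate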
# CHRM4 antagonist – blocks acetylcholine activation of human M4 receptor. P08173. CHO-hM4 cells, ACh EC80, Fluo-8 calcium fluorescence. inhibition, % at 3 µM. 0.73% of 360,000 active. AID 624125;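 active = inhibition above its plate's cutoff, the mean inhibition of sample wells plus 3 SD, cut at about 27% in these data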;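 note: 0% = acetylcholine EC80 with DMSO and 100% = DMSO without agonist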
# Target sequence (P08173 whole entry, looked up): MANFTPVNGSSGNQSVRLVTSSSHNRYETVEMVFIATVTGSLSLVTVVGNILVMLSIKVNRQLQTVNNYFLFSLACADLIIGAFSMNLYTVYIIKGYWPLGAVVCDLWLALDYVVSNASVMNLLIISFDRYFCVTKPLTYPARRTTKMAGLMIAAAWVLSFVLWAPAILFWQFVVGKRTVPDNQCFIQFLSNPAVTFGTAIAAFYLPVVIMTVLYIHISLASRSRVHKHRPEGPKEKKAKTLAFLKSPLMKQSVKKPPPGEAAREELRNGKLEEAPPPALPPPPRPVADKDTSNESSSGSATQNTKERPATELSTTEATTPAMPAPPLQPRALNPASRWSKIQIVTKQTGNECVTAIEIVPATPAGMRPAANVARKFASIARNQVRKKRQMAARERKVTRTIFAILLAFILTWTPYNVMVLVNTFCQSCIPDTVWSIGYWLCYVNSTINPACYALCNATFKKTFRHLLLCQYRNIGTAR
# M5 antag – blocks acetylcholine activation of human M5 receptor; CHO-hM5 cells, Fluo-8 calcium fluorescence, ACh EC80; 0.59% of 360,000 active; P08912; inhibition, % at 3 µM;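 active = inhibition above a per-plate cutoff, the mean of that plate's test compounds plus 3 SD, cut at about 27% in these data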;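 note: 0% = acetylcholine EC80 with DMSO and 100% = DMSO without agonist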
# M4 ag – agonists of human muscarinic M4 receptor (CHRM4); CHO-K1 hM4/Gqi5, Fluo-8 calcium fluorescence; vehicle 0%, full acetylcholine response 100%; activation, % at 3 µM; 0.14% of 360,000 active;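 active = activation above the run mean over all test wells plus 3 SD, cut at about 32% in these data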;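 note: peak over basal fluorescence ratio per well then scaled between controls; 0% = DMSO wells and 100% = acetylcholine at EC100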
# M4 PAM – CHRM4 positive allosteric modulation; 0.4% of 360,000 active; P08173; activation, % at 3 µM; CHO-K1 hM4/Gqi5, Fluo-8 calcium fluorescence, ACh EC20; 0% = ACh EC20, 100% = maximal ACh;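 active = activation above its plate's cutoff, the mean activation of sample wells plus 3 SD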
# * hit, by the source's call. The list is not random: actives were taken first. Their share in the collection is about 1.9%.
SMILES,M5 ag,CHRM5 PAM,CHRM4 antagonist,M5 antag,M4 ag,M4 PAM
CC(C)(C)NC(=O)C(c1ccccc1)n1c(=O)c(-c2ccccc2)nc2ccccc21 (stereo not drawn),1.7,0.8,2.8,-0.9,-0.2,-0.7
Cc1cc(Br)ccc1NC(=O)CNC(=O)CN1C(=O)NC2(CCCCCC2)C1=O,1.2,-3.2,-0.6,6.8,2.3,-0.7
NC1=NC[C@H](Cc2ccc(O)cc2)N1CCC12CC3CC(CC(C3)C1)C2,-11.7,-8.5,46.4*,7.3,2.2,-18.5
CCOC(=O)c1c(C)nsc1NC(=O)C1CCCCC1,2.7,7.6,-25.8,-10.4,-0.7,13.5*
Cc1ccc(C(=O)Nc2nc(C(N)Cc3ccc(C(F)(F)F)cc3)cs2)cc1 (stereo not drawn),6.0,4.7,7.6,9.5,36.0*,-5.0
CN(c1ccccc1)S(=O)(=O)c1cccc(NC(=O)c2ccc(Cl)c([N+](=O)[O-])c2)c1,2.7,-37.6,32.6*,33.6*,23.0,-15.6
Cc1ccc(CN2CCN(Cc3cc4ccccc4o3)CC2CCO)cc1 (stereo not drawn),-4.5,-5.2,5.1,2.2,1.2,-1.1
O=C1N/C(=N\S(=O)(=O)Cc2ccccc2)S/C1=C/c1cc([N+](=O)[O-])ccc1O,89.3*,-38.2,18.7,40.3*,49.9*,-41.1
CN(C)CCSc1nnc2[nH]c3ccccc3c2n1,-0.4,5.7,-1.7,3.8,0.8,19.0
CC(=O)c1c(C)nc2ccc(Br)cc2c1-c1ccccc1,-2.2,-0.6,-8.8,-4.0,-0.2,7.3
O=C(c1ccc(Cl)cc1)C1CCCN(Cc2cnn(-c3ccccc3)c2)C1 (stereo not drawn),-13.6,-17.2,-7.4,9.0,9.6,-13.0
N#Cc1ccc(NC(=O)Nc2ccc(Oc3ccc(NC(=O)Nc4ccc(C#N)cc4)cc3)cc2)cc1,3.2,-15.0,2.3,11.6,11.9,-1.7
CC1CCC(NC(=O)C2CCC(CNc3c(N4CCCCC4)c(=O)c3=O)CC2)CC1 (stereo not drawn),1.3,9.8,1.5,2.2,0.0,10.5
COc1ccc(CN2CCNC(=O)C2CC(=O)NCCc2nc(C)c(C)s2)cc1C (stereo not drawn),-3.6,-2.8,3.4,4.1,0.4,-0.7
CC(C)c1ccc(-c2nnc(SCC(=O)NC3CC3)n2C)cc1,2.5,30.4*,9.8,13.8,0.5,-3.7
Cc1cc(C(=O)C(C)OC(=O)c2ccc(NC(=O)CC#N)cc2)c(C)n1-c1ccc(OC(F)F)cc1 (stereo not drawn),-1.4,-10.7,-14.3,-0.4,2.4,-9.9
CCNCCC(=O)N1c2ccccc2Sc2ccc(C(F)(F)F)cc21,-21.4,-33.2,95.7*,99.8*,3.9,-16.5
CC(C)NC(=O)N(O)C1N(C(C)C)C(=O)N(Cc2ccc3c(c2)OCO3)C1(C)C (stereo not drawn),2.1,-19.2,30.4*,25.2,13.5,-21.9
O=C(CCC1CCCN(c2ncccn2)C1)NCc1ccc(F)c(F)c1 (stereo not drawn),-3.0,-1.2,0.1,3.5,1.3,-2.7
CCC1([N+](=O)[O-])COC(c2ccc(OC)cc2)OC1 (stereo not drawn),0.8,3.1,-20.3,-0.6,2.1,2.6
COc1ccc(OCc2cc(C(=O)N3C[C@@H](C)O[C@@H](C)C3)no2)c(Cl)c1,2.5,-1.5,4.7,0.7,5.5,6.0
CC[N+](CC)(CC)CCC(O)(c1ccccc1)C1CCCCC1 (stereo not drawn),-1.1,-18.0,98.7*,98.7*,1.7,-17.9
CC(C)C(NC(=O)OCc1ccccc1)C(=O)N1CCOCCOCCOCC1 (stereo not drawn),-3.8,-6.9,3.7,3.5,0.3,-3.4
COc1ccc(C(CNC(=O)c2cccc(S(=O)(=O)N3CCc4ccccc43)c2)N(C)C)cc1 (stereo not drawn),-9.8,-10.1,15.6,5.2,4.2,-9.6
CCOC(=O)C1CCCN(C(=S)Nc2ccc(Nc3ccccc3)cc2)C1 (stereo not drawn),32.0*,-7.6,15.8,1.0,5.1,-10.7
SMILES,M5 ag,CHRM5 PAM,CHRM4 antagonist,M5 antag,M4 ag,M4 PAM
CCOC(=O)N1CCC(N2C(=O)c3ccc(C(=O)O)cc3C2=O)CC1,-3.3,21.1*,-3.3,-4.1,0.8,4.1
Cc1nnc(SCc2ccccc2CSc2nnc(C)s2)s1,-5.8,-10.9,5.0,17.9,11.5,-14.9
O=[N+]([O-])c1cc([N+](=O)[O-])c(Oc2ccc(F)cc2F)cc1NN1CCCCC1,5.4,3.1,-16.1,-10.7,2.8,26.9*
O=C(CSc1nn(-c2ccccc2)c(=S)s1)Nn1cnnc1,0.3,5.4,-7.6,-9.3,0.2,-0.7
CCOc1ccc(N(CC(=O)NC2CC3CCC2C3)S(=O)(=O)c2ccc(C)cc2)cc1 (stereo not drawn),-4.8,2.2,-13.6,7.8,-1.3,22.5*
Clc1cccc(C2CCN(Cc3nc(COc4ccccc4)no3)C2)c1 (stereo not drawn),-3.6,-3.9,-3.7,10.5,5.7,-5.0
C=CCC1(CC=C)CCCN1C(=O)Cn1nnnc1CN(C)C(C)C,-1.9,-5.5,-10.1,0.3,0.0,5.1
CCC1CCCCN1CCCNC(=O)CSc1nc2nc(C)c(Cc3ccc(C)cc3)c(C)n2n1 (stereo not drawn),-8.0,-8.6,26.4*,8.4,0.9,-13.8
CCOc1ccc(NS(=O)(=O)c2cc(OCC(N)=O)c(C)cc2Cl)cc1,4.1,7.2,3.7,6.0,2.5,26.6*
CC(C)c1ccc(-c2nc(N3CCCC3)nc3n[nH]c(N)c23)cc1,3.0,54.4*,-5.2,-2.3,0.6,12.0
Fc1c(F)c(F)c(/C=N/NC(=S)Nc2cccnc2)c(F)c1F,-1.7,7.4,-9.1,-5.5,3.1,19.5*
CCCOc1ccc(OC(=O)c2ccc(Br)o2)cc1,9.1,-4.5,2.8,-2.0,76.1*,11.9
Cc1cccc(OCCN2C(=O)C(=O)c3cc(C)ccc32)c1,17.1,-0.4,5.7,7.3,0.4,-5.4
Cc1sc2ncnc(NCC(c3ccco3)N3CCCC3)c2c1C (stereo not drawn),-7.0,-20.5,39.7*,15.4,2.1,-22.6
CCOC(=O)C1=C(Cc2ccc(Cl)cc2)C(=O)c2ccccc2C1=O,11.7,1.7,35.3*,17.9,14.3,-5.0
CC1(C)CC(NC(=O)c2ccc(-c3ccc([N+](=O)[O-])cc3)o2)CC(C)(C)N1,-6.1,5.5,3.3,-8.2,-0.1,19.9*
CCCCCc1ccc(OCCCC[n+]2cccc(C)c2)c(CCCCC)c1,-9.8,-19.1,42.5*,21.3,0.9,-16.8
CN1CCN(C(c2cccc(Cl)c2)c2ccccc2Cl)CC1 (stereo not drawn),-4.2,-18.4,63.8*,87.3*,3.2,-16.2
COCCN(C(=O)COC(=O)c1cccnc1SC)c1c(N)n(Cc2ccccc2)c(=O)[nH]c1=O,3.1,0.6,-12.9,3.5,1.0,22.0*
CC(C)CN(C(=O)CCNC(=O)c1ccc(Cl)cc1)C1CCS(=O)(=O)C1 (stereo not drawn),1.0,18.3*,0.5,-8.0,1.3,2.9
COc1ccc(CNC(=O)Cn2cc(C)c(=O)[nH]c2=O)cc1,-0.2,-2.1,-8.1,5.3,0.1,-1.0
CNCCCC1c2ccccc2C=Cc2ccccc21,-0.3,-18.9,91.2*,98.7*,4.1,-17.6
O=C(CCSc1ccc(Cl)cc1)Nc1cccnc1,-2.3,-2.7,-11.5,11.4,2.6,13.6
COC(=O)c1sc(C(C)(C)C)cc1CSc1ccccc1,0.6,4.2,3.5,-3.0,-1.2,-3.5
